Assay [1] deals with Mus musculus. The experiment in a line: In vivo opioid activity was evaluated by determining analgesia in the mouse by the tail-flick test, when administered through subcutaneous route. In kind it is functional. Conditions: sc. The procedure, abridged: (§1)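 Swiss-Webster mice (23–25 g), tail-flick test with 55 °C water as the stimulus. Compound was given icv or sc in saline (4 μL), with latency read before and at various times after dosing. Cut-off was 10 s. %analgesia = (T−T0)/(10−T0)×100. At least 10 animals per dose; ED50 taken at time of peak activity. Naloxone pretreatment 0.5–1 mg/kg sc.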
In general terms: Thermal pain tests record how soon the animal reacts.

The test system of assay [2] is Mus musculus. The experiment in a line: In vivo opioid activity was evaluated by determining analgesia in the mouse by the tail-flick test, relative potency with respect to morphine intracerebroventricular route. In kind it is functional. The gist of the method: (§2)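 Mouse tail-flick analgesia in Swiss-Webster mice (23–25 g) with 55 °C water, compound given icv or sc in saline (4 μL). Cut-off was 10 s; %analgesia was computed from pre- and post-dose latencies. At least 10 animals per dose, with ED50 taken at peak activity.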

The target of assay [3] is Opioid receptors; mu/kappa/delta. The experiment in a line: In vitro opioid inhibitory activity against in guinea pig ileum. In kind it is functional, tissue-based, Cavia porcellus.
Assay [4] deals with Mus musculus. Kind of assay: In vivo opioid activity was evaluated by determining analgesia in the mouse by the tail-flick test Relative potency with respect to morphine when administered through subcutaneous route. It counts as functional. The gist of the method: as §2
Assay [5] deals with Mus musculus. Kind of assay: In vivo opioid activity was evaluated by determining analgesia in the mouse by the tail-flick test when administered through intracerebroventricular route. In kind it is functional. The gist of the method: as §1
Assay [6] concerns Mus musculus. Kind of assay: In vivo opioid activity was evaluated by determining analgesia in the mouse by the tail-flick test, when administered through Subcutaneous route. It counts as functional. The note with it: sc. The gist of the method: as §1
The test system of assay [7] is Mus musculus. Kind of assay: In vivo opioid activity was evaluated by determining analgesia in the mouse by the tail-flick test. Relative potency with respect to morphine when administered through subcutaneous route. In kind it is functional. The gist of the method: as §2
In assay [8] the test system is Mus musculus. Kind of assay: In Vivo opioid activity was evaluated by determining analgesia in the mouse by the tail-flick test when administered through intra cerebro ventricular route. In kind it is functional. The gist of the method:
as §1

Assay [9] concerns Mus musculus. Kind of assay: In vivo opioid activity was evaluated by determining analgesia in the mouse by the tail-flick test, relative potency with respect to morphine intra cerebro ventricular route. It counts as functional. The gist of the method:
as §2

The target in assay [10] is Opioid receptors; mu/kappa/delta (Homo sapiens, UniProt P41145+P41143+P35372). The experiment in a line: In vitro inhibitory activity against opioid activity in guinea pig ileum, relative to H-Tyr-D-MetO-Phe-Gly-NH2. In kind it is tissue-based. Conditions: Cavia porcellus, target entry is the homologue from another species.
The test system of assay [11] is Mus musculus. The experiment in a line: In vivo opioid activity was evaluated by determining analgesia in the mouse by the tail-flick test, Relative potency with respect to morphine intracerebroventricular route. It counts as functional. The procedure, abridged:
as §2

Assay [12] concerns Mus musculus. Kind of assay: In vivo opioid activity was evaluated by determining analgesia in the mouse by the tail-flick test when administered through intra cerebro ventricular route. The note with it: Cardiac ventricle.

Where a SMILES comes first, the peptide text is derived from it. [ ]: non-standard residue; d: D form.

Sequence of Opioid receptors; mu/kappa/delta (Homo sapiens, UniProt P41145+P41143+P35372) (P35372 whole entry, looked up): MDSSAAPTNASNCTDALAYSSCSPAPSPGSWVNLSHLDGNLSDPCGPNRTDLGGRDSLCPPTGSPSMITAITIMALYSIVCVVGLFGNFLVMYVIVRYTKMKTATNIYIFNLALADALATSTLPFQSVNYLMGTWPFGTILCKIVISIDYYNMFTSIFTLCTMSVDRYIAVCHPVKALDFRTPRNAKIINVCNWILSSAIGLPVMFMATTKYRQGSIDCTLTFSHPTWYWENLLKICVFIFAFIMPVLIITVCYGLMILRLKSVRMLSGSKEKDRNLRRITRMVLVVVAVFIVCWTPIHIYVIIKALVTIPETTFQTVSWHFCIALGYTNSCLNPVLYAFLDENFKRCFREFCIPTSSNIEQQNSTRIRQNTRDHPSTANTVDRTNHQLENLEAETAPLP
Sequence of Opioid receptors; mu/kappa/delta (Homo sapiens, UniProt P41145+P41143+P35372) (P41143 whole entry, looked up): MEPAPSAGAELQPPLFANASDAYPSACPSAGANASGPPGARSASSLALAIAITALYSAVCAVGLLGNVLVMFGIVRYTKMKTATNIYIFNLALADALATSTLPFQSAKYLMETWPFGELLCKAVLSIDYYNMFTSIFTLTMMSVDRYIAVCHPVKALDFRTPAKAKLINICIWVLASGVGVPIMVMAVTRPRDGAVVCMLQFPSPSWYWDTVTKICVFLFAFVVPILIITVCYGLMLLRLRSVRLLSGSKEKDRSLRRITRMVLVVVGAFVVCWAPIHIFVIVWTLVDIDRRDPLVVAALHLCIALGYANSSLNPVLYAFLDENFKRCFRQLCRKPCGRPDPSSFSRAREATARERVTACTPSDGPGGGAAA
Sequence of Opioid receptors; mu/kappa/delta (Homo sapiens, UniProt P41145+P41143+P35372) (P41145 whole entry, looked up): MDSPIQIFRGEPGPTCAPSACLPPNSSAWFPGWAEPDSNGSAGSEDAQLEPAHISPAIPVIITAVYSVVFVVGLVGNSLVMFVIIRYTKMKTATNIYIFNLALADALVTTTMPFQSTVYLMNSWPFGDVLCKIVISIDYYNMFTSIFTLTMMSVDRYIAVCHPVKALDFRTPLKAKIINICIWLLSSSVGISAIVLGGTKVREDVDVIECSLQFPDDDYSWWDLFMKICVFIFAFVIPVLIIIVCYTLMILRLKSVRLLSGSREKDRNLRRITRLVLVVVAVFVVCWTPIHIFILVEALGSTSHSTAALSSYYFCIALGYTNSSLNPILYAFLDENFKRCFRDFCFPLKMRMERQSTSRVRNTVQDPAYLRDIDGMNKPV

Usually IC50 stands for the concentration needed to halve the response being measured. A higher IC50 goes with a need for much substance. On to `CC(NC(=O)CNC(=O)[C@H](Cc1ccccc1)NC(=O)[C@@H](CC[S+](C)[O-])NC(=O)[C@@H](N)Cc1ccc(O)cc1)c1ccccc1` (some centres undefined), for which the values for the ED50 in the assay on Mus musculus [1] and in the assay with Mus musculus [5] were 5.81 µmol/kg and 83.6 pmol/mouse, respectively. Further, the Relative potency with Mus musculus [2] was 36; with Mus musculus [4], 1.8. In addition, the 50% inhibitory concentration (IC50) in assay [3] was 72.1 nM.

With `C[S+]([O-])CC[C@@H](NC(=O)[C@@H](N)Cc1ccc(O)cc1)C(=O)N[C@@H](Cc1ccccc1)C(=O)NCC(=O)NC12CC3CC(CC(C3)C1)C2` (some centres undefined), the values for the Relative potency in the assay on Mus musculus [2] and with Mus musculus [4] were 100 and 2.8, respectively. For the same compound, the ED50 turned out to be 3.93 µmol/kg with Mus musculus [6] and 30.4 pmol/mouse in the assay on Mus musculus [5]. This compound also had an IC50 in assay [3] of 22 nM.

As to `CSCC[C@@H](NC(=O)[C@@H](N)Cc1ccc(O)cc1)C(=O)N[C@@H](Cc1ccccc1)C(=O)NCC(N)=O` (H-Y[dM]FG-NH2), the Relative potency with Mus musculus [7] was 0.9; with Mus musculus [9], 35; in assay [10] it was 0.1. Moreover, the ED50 in the assay with Mus musculus [8] was 87.5 µmol/kg; with Mus musculus [6], 12.1 µmol/kg. In assay [3], this compound showed a 50% inhibitory concentration (IC50) of 97.6 nM.

Turning to `CN(CC(=O)NC12CC3CC(CC(C3)C1)C2)C(=O)[C@H](Cc1ccccc1)NC(=O)[C@@H](CC[S+](C)[O-])NC(=O)[C@@H](N)Cc1ccc(O)cc1` (some centres undefined), the figures for the Relative potency with Mus musculus [2] and with Mus musculus [4] were 50 and 2.3, respectively. Also, the ED50 in the assay on Mus musculus [6] is 4.82 µmol/kg; in the assay with Mus musculus [5], 60.6 pmol/mouse. The compound further gave an IC50 in assay [3] of 25.5 nM.

Take `C[S+]([O-])CC[C@@H](NC(=O)[C@@H](N)Cc1ccc(O)cc1)C(=O)N[C@@H](Cc1ccccc1)C(=O)NCC(=O)NCc1ccccc1` (some centres undefined): the results for the ED50 in the assay on Mus musculus [1] and in the assay on Mus musculus [5] were 3.51 µmol/kg and 18.1 pmol/mouse, respectively. The same compound displayed an IC50 in assay [3] of 21 nM. The results for the Relative potency in the assay with Mus musculus [4] and in the assay on Mus musculus [11] were 3.1 and 167, respectively.

For the compound `CN1CC[C@]23c4c5ccc(O)c4O[C@H]2[C@@H](O)C=C[C@H]3[C@H]1C5` [MORPHINE], the ED50 in the assay on Mus musculus [12] amounted to 3030 µmol/kg.

In the case of `C[S+]([O-])CC[C@@H](NC(=O)[C@@H](N)Cc1ccc(O)cc1)C(=O)N[C@@H](Cc1ccccc1)C(=O)NCC(N)=O` (some centres undefined), the values for the ED50 in the assay with Mus musculus [1] and in the assay on Mus musculus [5] were 0.65 µmol/kg and 1.97 pmol/mouse, respectively.
